# Assay outcomes as filed in PubChem BioAssay.
# ABHD4 inh = inhibits mouse alpha/beta hydrolase domain 4; AID 720543; purified mABHD4, FP-Rh probe fluorescence polarization; inhibition, % at 8.92 µM; Q8VD66; hit rate 0.54% among 370,000;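 active means inhibition exceeding the mean over every tested compound plus 3 SD, cut at about 30% in these data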;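 further: 0% = plate median of compound wells and 100% = S159A mutant with DMSO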
# Target sequence (Q8VD66 whole entry, looked up, the tested form may be a part): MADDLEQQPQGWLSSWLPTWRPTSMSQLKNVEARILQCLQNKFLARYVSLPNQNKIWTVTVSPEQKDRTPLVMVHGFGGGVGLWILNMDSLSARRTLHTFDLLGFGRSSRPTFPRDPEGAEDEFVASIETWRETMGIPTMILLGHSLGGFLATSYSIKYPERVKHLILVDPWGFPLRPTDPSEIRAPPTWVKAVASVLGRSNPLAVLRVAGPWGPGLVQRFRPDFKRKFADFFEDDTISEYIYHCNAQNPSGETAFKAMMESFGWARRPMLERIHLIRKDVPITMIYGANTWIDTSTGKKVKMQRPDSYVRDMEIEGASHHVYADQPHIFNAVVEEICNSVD
#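 Test system: mouse ABHD4 enzyme, wild type. Reagent: FP-Rh fluorescent activity-based probe, added after compound pre-incubation. Timing: pre-incubation 45 min, probe exposure 60 min, at 25 °C. Technique: FP readout, ex 525 nm / em 598 nm. Benchmarks: high control S159A mutant with DMSO, low control median of compound wells.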
# DAGLB inhibitor = diacylglycerol lipase beta (human) inhibition; Q8NCG7; HEK293T DAGLB membrane lysate, EnzChek fluorogenic substrate; inhibition, % at 5.17 µM; hit rate 0.059% among 340,000; in the data active means inhibition above about 34%;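 further: 0% = enzyme with vehicle and 100% = wells lacking enzyme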
# HTRA1 inh = blocks human HTRA1 serine peptidase; recombinant HTRA1, FP-rhodamine activity-based probe, fluorescence polarization; hit rate 0.5% among 340,000; inhibition, % at 5.96 µM; Q92743; in the data active means inhibition above about 36%;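 further: 0% = enzyme with DMSO and 100% = wells lacking enzyme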
# TCR-CD3 inh = human TCR-CD3 binding inhibition | TAMRA-labeled TCR probe fluorescence, biochemical | inhibition, % at 9.4 µM | hit rate 0.37% among 360,000; in the data active means inhibition above about 19%;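 further: recombinant mutant TCR 2C K166C tagged with TAMRA read by polarization; 0% = receptor in buffer alone and 100% = receptor with positive control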
# SIAE primary = human SIAE inhibition, primary screen; inhibition, % at 9.66 µM; Q9HAT2; SIAE FP-Rh probe binding, fluorescence polarization; hit rate 0.69% among 370,000; AID 1053197;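 active means inhibition above a cutoff: mean of compounds within the control limits plus 3 SD of those, cut at about 17% in these data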;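 further: 0% = plate median of compound wells and 100% = probe without SIAE protein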
# SIAE confirm = confirmation of human SIAE inhibitors; shares compounds with SIAE primary; SIAE FP-Rh activity-based probe, fluorescence polarization; inhibition, % at 9.66 µM; hit rate 13% among 2,300;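 active means mean inhibition of the replicates above the hit cutoff set in the primary screen, cut at about 17% in these data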;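 further: 0% = SIAE with DMSO and probe and 100% = probe without SIAE; inhibitors lower polarization as more probe stays unbound to SIAE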
# An asterisk follows results filed as active; . = no result given. This is a sample that favours compounds with a hit; in the whole collection about 1.5% have one here.
SMILES,ABHD4 inh,DAGLB inhibitor,HTRA1 inh,TCR-CD3 inh,SIAE primary,SIAE confirm
CCc1c(-c2ccc(F)cc2F)ncn1CCc1ccccc1OC,14.9,.,.,-10.7,2.1,.
Cc1ccc(NC(=O)OCCN(C)C(=O)Nc2ccc(C)cc2C)c(C)c1,-3.6,.,.,-11.5,-0.6,.
CCOc1cc(C(N)=O)cc(Cl)c1OCC,-1.6,-0.5,0.1,0.1,17.2*,1.5
O=C(c1ccncc1)N1CCN(S(=O)(=O)c2ccccc2Br)CC1,1.6,-4.2,3.8,0.0,17.6*,0.7
O=C(NCCc1ccccc1Cl)[C@@H]1CCCN1C(=O)[C@@H](NS(=O)(=O)c1ccc(F)cc1F)c1ccccc1,-9.3,.,.,-1.2,-5.8,.
CN1CCN(C(c2ccc(C(F)(F)F)cc2)c2ccc3cccnc3c2O)CC1 (configuration not stated),5.7,.,.,4.0,3.2,.
COC(=O)C1(C(=O)OC)C2CCCCC2N(S(=O)(=O)c2ccc(C)cc2)[C@@H]1CC(C)=O (some centres not stated),4.2,.,.,7.9,-2.0,.
O=C(c1cccc(S(=O)(=O)N2CCCCCC2)c1)N1CCN(c2ccccc2)CC1,-0.6,-1.6,-1.2,10.2,17.1*,-0.9
O=[N+]([O-])c1ccc(O)c(C=Nc2ccc3nc(-c4ccccc4)[nH]c3c2)c1,22.5,6.5,7.5,7.4,11.8,.
Cc1ccc(NC(=O)COC(=O)CSC(=S)N2CCOCC2)cc1C,0.5,-4.1,6.0,-8.9,-5.1,.
COC(=O)c1ccccc1S(=O)(=O)NC(=O)[C@H]1O[C@@H](n2ccc(=O)[nH]c2=O)[C@H](O)[C@@H]1O,-5.1,.,.,8.8,73.9*,73.3*
COc1cc(C(NC(C)=O)NC(C)=O)ccc1OCc1ccccc1,-0.2,0.8,-1.0,-4.1,0.0,.
COC(=O)C1=C(C)N(Cc2ccccc2C(F)(F)F)C(=NCc2cccc(C(F)(F)F)c2)NC1c1cccc(Cl)c1 (configuration not stated),5.9,.,.,-2.8,-7.3,.
CCOc1ccc(NC(=O)CN2CCCN(c3ccc(OC)cc3)CC2)cc1,4.7,.,.,.,3.2,.
CC(C)=CCC(C)(C)CNC(=O)NC1CCCCC1,-1.8,-5.0,-6.4,2.2,20.1*,-3.9
COCCNC(=S)N1C[C@H]2CON(C)[C@H]2C[C@H]1c1ccccc1Br,-3.0,.,.,5.8,0.8,.
COc1cc(/C=N/NC(=O)c2ccncc2)ccc1OCCN1CCCCC1,5.0,1.4,1.6,-8.0,-1.6,.
COC(=O)CSc1nc(-c2ccc(F)cc2)cc(C(F)(F)F)n1,0.9,-2.7,-4.2,10.0,27.7*,1.5
CCCCc1ccc(NC(=S)Nc2ccc(Nc3ccc(OC)cc3)cc2)cc1,24.8,6.7,30.5,-5.1,26.9*,12.9
COc1cc(OC)c(NC(=O)N2CCOCC2)cc1Cl,0.1,0.5,3.1,-4.5,25.2*,2.4
COc1ccc(-c2cc(NC(=O)Cc3c(C)[nH]c4ccccc34)ccc2Nc2cccnc2)cc1OC,4.9,.,.,0.3,17.4*,6.5
CCCc1nc2ccc(Cl)cn2c1Cc1ccc(C)cc1,5.8,.,.,4.6,18.0*,4.1
CCOc1ccc(C(=O)CN2CCN(S(=O)(=O)c3ccc(F)cc3)CC2)cc1,-6.1,-0.5,-6.5,-1.6,2.9,.
COc1cccc(CN2C(=O)c3ccccc3S2(=O)=O)c1,-7.0,-3.1,-2.6,-5.0,17.4*,-0.7
Nc1c(-c2ccccc2Cl)cnn1-c1cccc([N+](=O)[O-])c1,-2.1,4.4,2.1,0.4,74.6*,-1.1
SMILES,ABHD4 inh,DAGLB inhibitor,HTRA1 inh,TCR-CD3 inh,SIAE primary,SIAE confirm
COc1cccc(-c2nc(NC(C)C)c3ccccc3n2)c1O,27.3,-4.6,-9.4,1.4,1.9,.
O=C(O)C1CSC(c2ccncc2)N1 (configuration not stated),.,0.8,-4.9,.,.,.
Cc1[nH]c2ccccc2c1/C=N/NC(=O)c1cccc(Br)c1,.,1.6,1.9,.,.,.
CCCCCCCCN1C(=O)[C@@H](CC(=O)NCc2cccs2)C[C@@]2(C(=O)OC)C1=C[C@H](C1CCCC1)O[C@@H]2C,-13.1,.,.,1.4,1.7,.
Cc1cc(C)cc(C(=O)Nc2nc3ccccc3[nH]2)c1,17.6,-0.7,0.3,-1.1,-2.8,.
Cn1nccc1C(=O)Nc1ccc(S(=O)(=O)N2CCCC2)cc1,7.6,-2.8,5.3,-2.5,17.9*,6.2
Cc1[nH]c2ccccc2c1CC(=O)Nc1ccc(Nc2ccncc2)cc1,3.0,.,.,-0.7,34.3*,24.6*
COc1cc(CN2CCNC(=O)C2CC(=O)NCCCN2CCOCC2)cc(OC)c1 (configuration not stated),7.7,3.0,7.8,-7.7,2.2,.
Cc1ccc(CNC(=O)c2ccc(S(=O)(=O)N3CCCCCC3)cc2)cc1,2.0,-3.0,1.5,-2.0,-1.4,.
Brc1ccc(C2Nc3cccc4cccc(c34)N2)cc1,8.8,0.1,5.5,-5.3,1.8,.
O=c1[nH]c2ccc(Br)cc2c(-c2ccccc2)c1N1CCOCC1,4.6,3.4,10.2,-2.3,-2.1,.
CC(C)Cc1nnc(NC(=O)CCC(=O)NCc2ccccc2Cl)s1,7.0,1.2,12.5,5.8,18.0*,-3.1
CC(=O)NC(c1cccs1)c1cc([N+](=O)[O-])c2cccnc2c1O (configuration not stated),20.8,23.2,30.5,-6.0,5.3,.
O=C1Nc2ccccc2C1=Nc1ccc2[nH]c3ccccc3c2c1,27.6,2.4,19.7,4.5,17.2*,1.8
CSc1n[nH]c(-c2cccs2)n1,7.0,.,.,-0.7,-9.6,.
CNC(=S)N1CCc2ccccc2C1,4.8,3.4,-1.4,-1.8,29.7*,5.2
COc1ccc(-n2c(Cc3cccn3C)nnc2SCC(=O)Nc2nccs2)cc1,0.5,1.5,6.7,0.1,17.3*,2.6
COC(=O)C1=C(C(C)=O)C(c2ccc(C(=O)OC)cc2)n2nnnc2N1 (configuration not stated),13.5,4.9,-5.2,-3.2,23.1*,-2.8
Cc1ccc(C(=O)N/N=C/c2cn(Cc3ccccc3)c3ccccc23)cn1,4.0,-1.4,2.0,-2.0,8.0,.
C[C@H](CO)N1C[C@H](C)[C@H](CN(C)S(=O)(=O)c2cccs2)Oc2ccc(NC(=O)Nc3ccc4c(c3)OCO4)cc2CC1=O,4.0,3.4,-5.4,-2.7,20.9*,2.5
Cc1ccc(-n2c(SCC(=O)c3ccc4c(c3)OCO4)nc3ccccc3c2=O)cc1,-3.9,.,.,.,1.1,.
N#CC(=C1C=C(Br)C(=NO)C=C1Cl)c1ccc(Cl)cc1,18.9,-8.3,-16.4,4.0,32.8*,50.3*
O=C(Nc1ccc2c(c1)OCO2)c1ccc(N2CCCC2)c([N+](=O)[O-])c1,6.7,3.9,4.8,2.3,22.2*,3.4
